Laboratory results taken from ChEMBL document CHEMBL3585302, “Synthesis and antibacterial activities of cadiolides A, B and C and analogues” (Bioorg Med Chem, 2015).

Key:
[1] = Selectivity index, ratio of cytotoxicity against human neutrophils by annexin V-FITC and propidium iodide staining based cytofluorometry to antibacterial IC50 against Staphylococcus aureus CECT 86; assay type: toxicity; conditions: read-out: Selectivity Index
[2] = Selectivity index, ratio of cytotoxicity against human neutrophils by MTT assay to antibacterial IC50 against Salmonella typhi CECT 409; assay type: toxicity; conditions: read-out: Selectivity Index
Bacillus subtilis = assay: Antibacterial activity against Bacillus subtilis CECT 35 assessed as inhibition of microbial growth incubated for 18 hrs by 2-fold microtiter broth dilution method; assay type: functional, organism-based; conditions: CECT 35, 18 h
Summary of the method: (§1)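 Compounds in DMSO, ten 2-fold serial dilutions (125 down to 0.24 µg/mL tested). Bacteria at OD620 = 0.001 in Nutrient Broth mixed 1:1 with dilutions. Incubated overnight (18 h) at 28°C or 37°C according to strain. Growth read turbidimetrically at OD620. MIC is the lowest concentration giving complete growth inhibition. Triplicate runs. Tetracycline as reference.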

[3] = Selectivity index, ratio of cytotoxicity against human neutrophils by annexin V-FITC and propidium iodide staining based cytofluorometry to antibacterial IC50 against Salmonella typhi CECT 409; assay type: toxicity; conditions: read-out: Selectivity Index
Bacillus cereus = assay: Antibacterial activity against Bacillus cereus CECT 148 assessed as inhibition of microbial growth incubated for 18 hrs by 2-fold microtiter broth dilution method; assay type: functional, organism-based; conditions: CECT 148, 18 h; summary of the method: as §1
[4] = Cytotoxicity against human neutrophils assessed as reduction in cell viability at 100 uM incubated for 24 hrs by MTT assay; assay type: cell-based; conditions: neutrophil
Summary of the method: (§2)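 Neutrophils from buffy coats of healthy donors were isolated by Ficoll-Hypaque gradient and seeded at 2 x 10⁵ cells/mL in supplemented RPMI. Exposed to 30 or 100 µM for 24 h at 37 °C, then MTT (2 mg/mL in PBS) added for 3 h. Formazan dissolved in DMSO and read at 560 and 630 nm. Mean ± SEM of n=6-9 independent experiments, compared against vehicle.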

[5] = Selectivity index, ratio of cytotoxicity against human neutrophils by MTT assay to antibacterial IC50 against Staphylococcus aureus CECT 86; assay type: toxicity; conditions: read-out: Selectivity Index
[6] = Selectivity index, ratio of cytotoxicity against human neutrophils by annexin V-FITC and propidium iodide staining based cytofluorometry to antibacterial IC50 against Escherichia coli CECT 405; assay type: toxicity; conditions: read-out: Selectivity Index
Salmonella typhi = assay: Antibacterial activity against Salmonella typhi CECT 409 assessed as inhibition of microbial growth incubated for 18 hrs by 2-fold microtiter broth dilution method; assay type: functional, organism-based, Salmonella enterica subsp. enterica serovar Typhi; conditions: Salmonella enterica, CECT 409, 18 h
Summary of the method: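 Compounds in DMSO, ten 2-fold serial dilutions (125 down to 0.24 µg/mL), mixed 1:1 with bacteria in Nutrient Broth at OD620 = 0.001. Incubated overnight (18 h) at 28 or 37 °C depending on strain. Growth read turbidimetrically at OD620; MIC is the lowest concentration completely inhibiting growth, per CLSI. Triplicate runs; tetracycline reference.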

[7] = Toxicity in human neutrophils assessed as induction of necrosis at 100 uM incubated for 24 hrs by annexin V-FITC and propidium iodide staining based cytofluorometry; assay type: cell-based; conditions: neutrophil
Summary of the method: (§3)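 Freshly isolated donor neutrophils (2 x 10⁶ cells/mL stock, diluted into supplemented RPMI) cultured 24 h with 30 or 100 µM. Stained with annexin V-FITC/propidium iodide; 1 x 10⁴ cells analysed by flow cytometry. Gating: annexin V+/PI− apoptotic, V+/PI+ late apoptotic/necrotic, V−/PI− viable. Mean ± SEM, n=3, compared against vehicle.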

[8] = Toxicity in human neutrophils assessed as induction of apoptosis at 30 and 100 uM incubated for 24 hrs by annexin V-FITC and propidium iodide staining based cytofluorometry; assay type: cell-based; conditions: neutrophil; summary of the method: as §3
[9] = Selectivity index, ratio of cytotoxicity against human neutrophils by annexin V-FITC and propidium iodide staining based cytofluorometry to antibacterial IC50 against Enterococcus faecalis CECT 481; assay type: toxicity; conditions: read-out: Selectivity Index
[10] = Cytotoxicity against human neutrophils assessed as reduction in cell viability at 30 uM incubated for 24 hrs by MTT assay; assay type: cell-based; conditions: neutrophil; summary of the method: as §2
Escherichia coli [11] = assay: Antibacterial activity against Escherichia coli CECT 405 assessed as inhibition of microbial growth incubated for 18 hrs by 2-fold microtiter broth dilution method; assay type: functional, organism-based; conditions: CECT 405, 18 h; summary of the method: as §1
[12] = test system: Pectobacterium carotovorum; assay: Antibacterial activity against Erwinia carotovora CECT 225 assessed as inhibition of microbial growth incubated for 18 hrs by 2-fold microtiter broth dilution method; assay type: functional, organism-based; conditions: CECT 225, 18 h; summary of the method: as §1
[13] = Selectivity index, ratio of cytotoxicity against human neutrophils by MTT assay to antibacterial IC50 against Escherichia coli CECT 405; assay type: toxicity; conditions: read-out: Selectivity Index
[14] = Selectivity index, ratio of cytotoxicity against human neutrophils by MTT assay to antibacterial IC50 against Enterococcus faecalis CECT 481; assay type: toxicity; conditions: read-out: Selectivity Index
Escherichia coli [15] = assay: Antibacterial activity against Escherichia coli CECT 100 assessed as inhibition of microbial growth incubated for 18 hrs by 2-fold microtiter broth dilution method; assay type: functional, organism-based; conditions: CECT 100, 18 h; summary of the method: as §1
Enterococcus faecalis = assay: Antibacterial activity against Enterococcus faecalis CECT 481 assessed as inhibition of microbial growth incubated for 18 hrs by 2-fold microtiter broth dilution method; assay type: functional, organism-based; conditions: CECT 481, 18 h; summary of the method: as §1
Staphylococcus aureus = assay: Antibacterial activity against Staphylococcus aureus CECT 86 assessed as inhibition of microbial growth incubated for 18 hrs by 2-fold microtiter broth dilution method; assay type: functional, organism-based; conditions: CECT 86, 18 h; summary of the method: as §1
[16] = Toxicity in human neutrophils assessed as cell survival at 30 uM incubated for 24 hrs by annexin V-FITC and propidium iodide staining based cytofluorometry; conditions: neutrophil; summary of the method: as §3

SMILES	selectivity ratio [1]	selectivity ratio [2]	MIC (Bacillus subtilis) [µg/mL]	selectivity ratio [3]	IC50 (Bacillus cereus) [µM]	MIC (Bacillus cereus) [µg/mL]	Activity [4]	selectivity ratio [5]	selectivity ratio [6]	IC50 (Salmonella typhi) [µM]	MIC (Salmonella typhi) [µg/mL]	Activity [7] [%]	Activity [8]	selectivity ratio [9]	Activity [10]	IC50 (Escherichia coli [11]) [µM]	MIC (Escherichia coli [11]) [µg/mL]	MIC [12] [µg/mL]	selectivity ratio [13]	selectivity ratio [14]	further results
O=C1O/C(=C\c2ccc(O)c(Br)c2)C(c2cc(Br)c(O)c(Br)c2)=C1C(=O)c1ccco1	5	5	125	5	6.38	3.9	Toxic	5	5	3.19	1.95	57	Non-toxic	5	Non-toxic	6.38	3.9	125	5	5	IC50 (Escherichia coli [15]): 25.6 µM; MIC (Escherichia coli [15]): 15.6 µg/mL; IC50 (Enterococcus faecalis): 3.19 µM; MIC (Enterococcus faecalis): 1.95 µg/mL; IC50 (Staphylococcus aureus): 3.19 µM; MIC (Staphylococcus aureus): 1.95 µg/mL; Activity [16]: Non-toxic
O=C1O/C(=C\c2ccc(O)c(Br)c2)C(c2ccc(O)c(Br)c2)=C1C(=O)c1ccco1	5	5	125	5	3.66	1.95	Toxic	5	5	3.66	1.95	95	Non-toxic	5	Non-toxic	3.66	1.95	125	5	5	IC50 (Escherichia coli [15]): 29.4 µM; MIC (Escherichia coli [15]): 15.6 µg/mL; IC50 (Enterococcus faecalis): 3.66 µM; MIC (Enterococcus faecalis): 1.95 µg/mL; IC50 (Staphylococcus aureus): 3.66 µM; MIC (Staphylococcus aureus): 1.95 µg/mL; Activity [16]: Non-toxic
O=C1O/C(=C\c2ccc(O)c(Br)c2)C(c2ccc(O)c(Br)c2)=C1C(=O)c1ccc(O)c(Br)c1	5	5	125	5	3.06	1.95	Toxic	5	5	3.06	1.95	98	Non-toxic	5	Non-toxic	3.06	1.95	125	5	5	IC50 (Escherichia coli [15]): > 196 µM; MIC (Escherichia coli [15]): > 125 µg/mL; IC50 (Enterococcus faecalis): 3.06 µM; MIC (Enterococcus faecalis): 1.95 µg/mL; IC50 (Staphylococcus aureus): 3.06 µM; MIC (Staphylococcus aureus): 1.95 µg/mL; Activity [16]: Non-toxic
O=C1O/C(=C\c2ccc(O)c(Br)c2)C(c2cc(Br)c(O)c(Br)c2)=C1C(=O)c1ccc(O)c(Br)c1	5	5	125	5	2.72	1.95	Toxic	5	5	2.72	1.95	36	Non-toxic	5	Non-toxic	2.72	1.95	125	5	5	IC50 (Escherichia coli [15]): > 175 µM; MIC (Escherichia coli [15]): > 125 µg/mL; IC50 (Enterococcus faecalis): 2.72 µM; MIC (Enterococcus faecalis): 1.95 µg/mL; IC50 (Staphylococcus aureus): 2.72 µM; MIC (Staphylococcus aureus): 1.95 µg/mL; Activity [16]: Non-toxic
